# Source: publication PMC6447844 (Cancer Science, 2019)
# Like-named read-outs stand apart in the source and are kept apart here.
# What was measured:
# MET = details: read-out: IC50 (MET, biochemical); cited from earlier work
# [1] = study CINC280X2103; ref data on file; cited from earlier work
# [2] = system: Japanese patients with advanced solid tumors; format: in vivo, human; details: for DLT event: one patient
# In short: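 Open-label phase I at two Japanese centres; oral test compound given q.d. or b.i.d. as capsule or tablet in 28-day cycles, escalated by a 2-parameter Bayesian logistic regression model with overdose control. DLT: grade 3 or 4 AE or abnormal laboratory value (CTCAE v4.0), not attributed to disease, intercurrent illness or co-medication, within the first 28 days. MTD: highest dose not expected to cause DLT in >33% of patients.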
# [3] = Plasma pharmacokinetics of capmatinib; format: in vivo, human; details: for AUC / Cmax: 400 mg, 400 mg b.i.d., day 15; for AUC: Mean AUCtau; for Cmax: Mean Cmax
# [4] = system: MET kinase versus other kinases (panel of 57 human kinases); details: cited from earlier work
# [5] = system: Japanese patients with advanced solid tumors; assay: Safety assessment; format: in vivo, human
# In short: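 Patients took oral test compound daily (capsule or tablet, q.d. or b.i.d.) in 28-day cycles until progression, intolerable toxicity or withdrawal. AEs graded by CTCAE v4.0, alongside regular laboratory tests, physical examination, vital signs, weight and periodic ECG. Safety set: patients with at least one dose and at least one valid postbaseline safety assessment.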
# advanced solid tumors = assay: Tumor assessment by CT/MRI according to RECIST version 1.1; format: in vivo, human; details: investigator assessed; eight of 44 patients
# [6] = system: MET-dependent (amplified/autocrine) tumor models; details: at tolerable doses; cited from earlier work
# [7] = human, plasma, oral, capsule group
# [8] = human, plasma, oral, tablet group
# [9] = regardless of relationship, all patients, n = 44
# [10] = regardless of study drug relationship, all patients
smiles,measurement,setting,value
CNC(=O)c1ccc(-c2cnc3ncc(Cc4ccc5ncccc5c4)n3n2)cc1F [capmatinib],IC50,MET,0.13 nM
same,Cmax geometric mean ratio (tablet vs capsule),[1],3.0
same,MTD,[2]; escalated up to 400 mg b.i.d. tablet and 600 mg b.i.d. capsule,not reached
same,DLT event,[2]; 400 mg b.i.d. tablet,grade 3 depression
same,DLT event,[2]; 600 mg b.i.d. capsule,grade 2 suicidal ideation
same,"Highest studied dose determined to be safe, tablet","[2]; tablet formulation, single agent",400 mg b.i.d.
same,Patients permanently discontinued owing to DLT,[2]; two patients,5.1%
same,Median Tmax,"[3]; day 15, tablet",1.0 h
same,Tmax,"[3]; human, plasma, oral",1 h
same,AUC,[3]; [7],11000 ng·h/mL
same,AUC,[3]; [8],31400 ng·h/mL
same,Cmax,[3]; [7],1980 ng/mL
same,Cmax,[3]; [8],7570 ng/mL
same,Steady state achieved,[3]; pre-dose concentrations generally stable after day 15,≤ 15 days
same,selectivity for MET kinase versus other kinases,[4],10 000 fold
same,Patients with one or more dose interruptions,[5]; 21 patients,47.7%
same,AE requiring dose adjustment and/or interruption,[5]; 26 of 44 patients,59.1%
same,Overall tolerability,"[5]; Japanese patients, overall",well tolerated
same,Changes in vital signs and ECG intervals,[5]; all patients,no clinically meaningful changes or trends
same,"Colitis ulcerative, grade 3/4 suspected to be drug-related",[5]; all patients,1 n
same,Decreased appetite requiring dose adjustment and/or interruption,[5]; all patients,6.8%
same,"Decreased appetite, suspected to be drug-related",[5]; all patients,29.5%
same,"Depression, grade 3/4 suspected to be drug-related",[5]; all patients,1 n
same,"Diarrhea, suspected to be drug-related",[5]; all patients,20.5%
same,"Hypophosphatemia, grade 3/4 suspected to be drug-related",[5]; all patients,1 n
same,"Increased ALT and AST, grade 3/4 suspected to be drug-related",[5]; all patients,1 n
same,"Increased GGT, grade 3/4 suspected to be drug-related",[5]; all patients,1 n
same,Increased blood creatinine requiring dose adjustment and/or interruption,[5]; all patients,20.5%
same,"Increased blood creatinine, suspected to be drug-related",[5]; all patients,45.5%
same,"Lung infection, grade 3/4 suspected to be drug-related",[5]; all patients,1 n
same,Nausea requiring dose adjustment and/or interruption,[5]; all patients,13.6%
same,"Nausea, suspected to be drug-related",[5]; all patients,31.8%
same,On-treatment deaths (within 28 days after discontinuation),[5]; all patients,No on‐treatment deaths
same,Patients experiencing one or more AE,[5]; all patients,95.5%
same,QTcB increase from baseline of more than 30 ms,[5]; all patients,three
same,Treatment-emergent prolongation of QTcB of more than 450 ms,[5]; all patients,three
same,Treatment-emergent prolongation of QTcB of more than 480 ms,[5]; all patients,one
same,Vomiting requiring dose adjustment and/or interruption,[5]; all patients,6.8%
same,"Vomiting, suspected to be drug-related",[5]; all patients,29.5%
same,AE leading to discontinuation,"[5]; all patients, n = 44",4 (9.1) n (%)
same,AE requiring dose interruption and/or reduction,"[5]; all patients, n = 44",26 (59.1) n (%)
same,"AE requiring dose interruption and/or reduction, Suspected to be drug-related","[5]; all patients, n = 44",17 (38.6) n (%)
same,All deaths (incl. more than 28 days after discontinuation),"[5]; all patients, n = 44",1 (2.3) n (%)
same,On-treatment deaths (up to 28 d after discontinuation),"[5]; all patients, n = 44",0 n (%)
same,"Patients experiencing ≥1 AE, Suspected to be drug-related","[5]; all patients, n = 44",37 (84.1) n (%)
same,SAE,"[5]; all patients, n = 44",7 (15.9) n (%)
same,"SAE, Suspected to be drug-related","[5]; all patients, n = 44",2 (4.5) n (%)
same,Total number of patients experiencing ≥1 AE,"[5]; all patients, n = 44",42 (95.5) n (%)
same,Discontinuation due to AE (all grades),[5]; four of 44 patients,9.1%
same,AE suspected to be drug-related,"[5]; mainly grade 1/2, 37 patients",84.1%
same,Patients with dose interrupted only once,[5]; nine patients,20.5%
same,Tolerability,[5]; p.o. 400 mg b.i.d. in tablet formulation,well tolerated
same,"Anemia, All grades",[5]; [9],7 (15.9) n (%)
same,"Anemia, Grade 3/4",[5]; [9],0 n (%)
same,"Any AE, All grades",[5]; [9],42 (95.5) n (%)
same,"Any AE, Grade 3/4",[5]; [9],15 (34.1) n (%)
same,"Constipation, All grades",[5]; [9],7 (15.9) n (%)
same,"Constipation, Grade 3/4",[5]; [9],0 n (%)
same,"Decreased appetite, All grades",[5]; [9],18 (40.9) n (%)
same,"Decreased appetite, grade 3/4",[5]; [9],3 (6.8) n (%)
same,"Diarrhea, All grades",[5]; [9],11 (25.0) n (%)
same,"Diarrhea, Grade 3/4",[5]; [9],0 n (%)
same,"Edema peripheral, All grades",[5]; [9],9 (20.5) n (%)
same,"Edema peripheral, Grade 3/4",[5]; [9],1 (2.3) n (%)
same,"Fatigue, All grades",[5]; [9],7 (15.9) n (%)
same,"Fatigue, Grade 3/4",[5]; [9],0 n (%)
same,"Hypoalbuminemia, All grades",[5]; [9],10 (22.7) n (%)
same,"Hypoalbuminemia, grade 3/4",[5]; [9],2 (4.5) n (%)
same,"Increased blood creatinine, All grades",[5]; [9],23 (52.3) n (%)
same,"Increased blood creatinine, Grade 3/4",[5]; [9],0 n (%)
same,"Malaise, All grades",[5]; [9],8 (18.2) n (%)
same,"Malaise, Grade 3/4",[5]; [9],0 n (%)
same,"Nausea, All grades",[5]; [9],21 (47.7) n (%)
same,"Nausea, Grade 3/4",[5]; [9],0 n (%)
same,"Pyrexia, All grades",[5]; [9],8 (18.2) n (%)
same,"Pyrexia, Grade 3/4",[5]; [9],0 n (%)
same,"Vomiting, All grades",[5]; [9],17 (38.6) n (%)
same,"Vomiting, Grade 3/4",[5]; [9],0 n (%)
same,Grade 3/4 AE,"[5]; regardless of study drug relationship, 15 patients",34.1%
same,"Ascites, grade 3/4",[5]; [10],4.5%
same,"Decreased appetite, all grades",[5]; [10],40.9%
same,"Decreased appetite, grade 3/4",[5]; [10],6.8%
same,"Diarrhea, all grades",[5]; [10],25.0%
same,"Hypoalbuminemia, all grades",[5]; [10],22.7%
same,"Hypoalbuminemia, grade 3/4",[5]; [10],4.5%
same,"Hyponatremia, grade 3/4",[5]; [10],9.1%
same,"Hypophosphatemia, grade 3/4",[5]; [10],4.5%
same,"Increased GGT, grade 3/4",[5]; [10],4.5%
same,"Increased blood creatinine, all grades",[5]; [10],52.3%
same,"Nausea, all grades",[5]; [10],47.7%
same,"Peripheral edema, all grades",[5]; [10],20.5%
same,"Vomiting, all grades",[5]; [10],38.6%
same,Grade 3/4 AE suspected to be drug-related,[5]; seven patients,15.9%
same,Patients with one dose reduction,[5]; three patients,6.8%
same,Best overall response of SD,advanced solid tumors,18.2%
same,Effect on MET-dependent tumor models,[6],causes regression
